Results from different studies.
Each line is one published result; the experiments were not run side by side.
Read-out: enzyme activity
Mode: inhibitor
KIT: Mast/stem cell growth factor receptor Kit (KIT, Homo sapiens, UniProt P10721)
KIT T670I: Mast/stem cell growth factor receptor Kit (KIT, Homo sapiens, UniProt P10721, T670I)

Compound	target	assay	setting	inhibition [%]
CS(=O)(=O)Nc1cccc(-c2csc(NC(=O)CSc3nc4nccnc4c(=O)n3CCc3ccccc3)n2)c1	KIT	–	10 µM	-5
COc1cc2ncnc(Nc3ccc(Oc4ccccc4)cc3C)c2cc1OC	KIT T670I	–	1 µM	-9
CC/C(=N\NC(=O)NCc1cccc(O)c1)c1ccc(O)c(C)c1O	Mast/stem cell growth factor receptor Kit (KIT, Homo sapiens, UniProt P10721, D816V)	–	0.1 µM	1.4
COc1cc2nccc(Oc3ccc(NC(=O)c4c5n(n(-c6ccc(F)cc6)c4=O)CCCC5)cc3)c2cc1OC	KIT	–	0.1 µM	-1
C=CC(=O)Nc1cc(Nc2nccc(Nc3cc(Cl)c(F)cc3C(C)(C)O)n2)c(OC)cc1N1CC[C@@H](N(C)C)C1	KIT	–	1 µM	2
O=C(CSc1nc2nccnc2c(=O)n1CCc1ccccc1)Nc1nccs1	Mast/stem cell growth factor receptor Kit (KIT, Homo sapiens, UniProt P10721, T670I/V559D)	–	10 µM	1
COc1cc(-c2cc(-c3ccc(N4CCNCC4)cc3)cnc2N)cc(OC)c1OC	Mast/stem cell growth factor receptor Kit (KIT, Homo sapiens, UniProt P10721, V560G)	–	1 µM	5
COc1cc2ncnc(Nc3ccc(Oc4ccccc4)c(C)c3C)c2cc1OC	KIT T670I	–	1 µM	-7
CCOc1cc(-c2nncn2C)ccc1Nc1ncc2cc(C)nc(NCC(C)(C)C)c2n1	KIT	FRET	1 µM	< 15
CN(C)C1CCN(CC#Cc2nn(C3CCCC3)c3nc(NCc4ccccc4)ncc23)C1 (stereo not shown)	KIT	FRET	10 µM	11
